A short description of data set [1]: Concentration in nmol/plate to induce 50 revertants/plate. It counts as ADME. Put shortly: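 Ames plate incorporation, S. typhimurium TA 1535, Aroclor-induced male hamster liver S9; duplicate plates, 10-point range 1–1000 µg/plate; 37 °C, 48 h; revertants counted by hand tally. Potency index: concentration (nmol/plate) inducing 50 revertants/plate, taken from linear portion of dose–response curve.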

Data set [2] has as its system Salmonella typhimurium. The data set can be described thus: Mutagenicity against Salmonella tester strain TA 1535 without hamster S9 mix (3 mg/plate) in cells. It is filed as functional, Salmonella enterica subsp. enterica serovar Typhimurium.
The subject of data set [3] is Salmonella typhimurium. The data set can be described thus: compound was tested for mutagenicity against Salmonella tester strain TA 1535 with hamster S9 mix (3 mg/plate) in cells at dose of 500 ug.
The subject of data set [4] is Salmonella typhimurium. The data set can be described thus: compound was tested for mutagenicity against Salmonella tester strain TA 1535 with out hamster S9 mix (3 mg/plate) in cells at dose of 500 ug.
Data set [5] concerns Salmonella typhimurium. Nature of the data set: compound was tested for mutagenicity against Salmonella tester strain TA 1535 with hamster S9 mix (3 mg/plate) in cells at dose of 1000 ug. It counts as functional, Salmonella enterica subsp. enterica serovar Typhimurium. Put shortly: (§1)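 Plate incorporation assay in S. typhimurium TA 1535 with Aroclor-induced male hamster liver S9 (3 mg/plate). Compound in Me2SO, 1–1000 µg/plate, duplicate plates, mean revertants/plate; incubated 37 °C for 48 h, colonies hand-counted. Positive if two consecutive doses gave revertants more than twice the concurrent control mean.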

Data set [6] has as its system Salmonella typhimurium. Nature of the data set: compound was tested for mutagenicity against Salmonella tester strain TA 1535 with hamster S9 mix (3 mg/plate) in cells at dose of 100 ug. It counts as functional, Salmonella enterica subsp. enterica serovar Typhimurium. Summed up: as §1
Data set [7] concerns Salmonella typhimurium. The data set can be described thus: compound was tested for mutagenicity against Salmonella tester strain TA 1535 with hamster S9 mix (3 mg/plate) in cells at dose of 10 ug. It counts as functional, Salmonella enterica subsp. enterica serovar Typhimurium. Summed up: as §1
Data set [8] relates to Salmonella typhimurium. Nature of the data set: compound was tested for mutagenicity against Salmonella tester strain TA 1535 with hamster S9 mix (3 mg/plate) in cells at dose of 1 ug. It counts as functional, Salmonella enterica subsp. enterica serovar Typhimurium. Put shortly:
as §1

Data set [9] deals with Salmonella typhimurium. Nature of the data set: compound was tested for mutagenicity against Salmonella tester strain TA 1535 with hamster S9 mix (3 mg/plate) in cells at dose of 2.5 ug. It is filed as functional, Salmonella enterica subsp. enterica serovar Typhimurium. Put shortly: as §1
Data set [10] concerns Salmonella typhimurium. The data set can be described thus: compound was tested for mutagenicity against Salmonella tester strain TA 1535 with hamster S9 mix (3 mg/plate) in cells at dose of 250 ug. It counts as functional, Salmonella enterica subsp. enterica serovar Typhimurium. Summed up:
as §1

In data set [11] the test system is Salmonella typhimurium. The data set can be described thus: compound was tested for mutagenicity against Salmonella tester strain TA 1535 with hamster S9 mix (3 mg/plate) in cells at dose of 25 ug. It is filed as functional, Salmonella enterica subsp. enterica serovar Typhimurium. Summed up:
as §1

For data set [12], the system named is Salmonella typhimurium. Nature of the data set: compound was tested for mutagenicity against Salmonella tester strain TA 1535 with hamster S9 mix (3 mg/plate) in cells at dose of 500 ug. It is filed as functional, Salmonella enterica subsp. enterica serovar Typhimurium. Summed up:
as §1

Data set [13] relates to Salmonella typhimurium. The data set can be described thus: compound was tested for mutagenicity against Salmonella tester strain TA 1535 with hamster S9 mix (3 mg/plate) in cells at dose of 5 ug. It counts as functional, Salmonella enterica subsp. enterica serovar Typhimurium. Summed up:
as §1

Data set [14] concerns Salmonella typhimurium. Nature of the data set: compound was tested for mutagenicity against Salmonella tester strain TA 1535 with out hamster S9 mix (3 mg/plate) in cells at dose of 1000 ug. It counts as functional, Salmonella enterica subsp. enterica serovar Typhimurium. Put shortly: (§2)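 Plate incorporation assay in S. typhimurium TA 1535 without S9 activation. Compound in Me2SO, 1–1000 µg/plate, duplicate plates, mean revertants/plate; incubated 37 °C for 48 h, colonies hand-counted. Positive if two consecutive doses gave revertants more than twice the concurrent control mean.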

For data set [15], the system named is Salmonella typhimurium. The data set can be described thus: compound was tested for mutagenicity against Salmonella tester strain TA 1535 with out hamster S9 mix (3 mg/plate) in cells at dose of 100 ug. It counts as functional, Salmonella enterica subsp. enterica serovar Typhimurium. Summed up: as §2
Data set [16] concerns Salmonella typhimurium. The data set can be described thus: compound was tested for mutagenicity against Salmonella tester strain TA 1535 with out hamster S9 mix (3 mg/plate) in cells at dose of 10 ug. It is filed as functional, Salmonella enterica subsp. enterica serovar Typhimurium. Put shortly:
as §2

Data set [17] relates to Salmonella typhimurium. The data set can be described thus: compound was tested for mutagenicity against Salmonella tester strain TA 1535 with hamster S9 mix (3 mg/plate) in cells. It is filed as functional, Salmonella enterica subsp. enterica serovar Typhimurium. Put shortly: as §1
Data set [18] relates to Salmonella typhimurium. The data set can be described thus: compound was tested for mutagenicity against Salmonella tester strain TA 1535 with hamster S9 mix (3 mg/plate) in cells. Activity expressed as no. of cells. It counts as functional, Salmonella enterica subsp. enterica serovar Typhimurium. Put shortly:
as §1

The test system of data set [19] is Salmonella typhimurium. The data set can be described thus: compound was tested for mutagenicity against Salmonella tester strain TA 1535 with out hamster S9 mix (3 mg/plate) in cells. It counts as functional, Salmonella enterica subsp. enterica serovar Typhimurium. Put shortly: as §2
The test system of data set [20] is Salmonella typhimurium. Nature of the data set: compound was tested for mutagenicity against Salmonella tester strain TA 1535 with out hamster S9 mix (3 mg/plate) in cells at dose of 1 ug. It counts as functional, Salmonella enterica subsp. enterica serovar Typhimurium. Put shortly:
as §2

The test system of data set [21] is Salmonella typhimurium. Nature of the data set: compound was tested for mutagenicity against Salmonella tester strain TA 1535 with out hamster S9 mix (3 mg/plate) in cells at dose of 2.5 ug. It counts as functional, Salmonella enterica subsp. enterica serovar Typhimurium. Summed up:
as §2

Data set [22] has as its system Salmonella typhimurium. The data set can be described thus: compound was tested for mutagenicity against Salmonella tester strain TA 1535 with out hamster S9 mix (3 mg/plate) in cells at dose of 250 ug. It counts as functional, Salmonella enterica subsp. enterica serovar Typhimurium. Put shortly: as §2
Data set [23] deals with Salmonella typhimurium. Nature of the data set: compound was tested for mutagenicity against Salmonella tester strain TA 1535 with out hamster S9 mix (3 mg/plate) in cells at dose of 25 ug. It is filed as functional, Salmonella enterica subsp. enterica serovar Typhimurium. Put shortly:
as §2

Data set [24] deals with Salmonella typhimurium. Nature of the data set: compound was tested for mutagenicity against Salmonella tester strain TA 1535 with out hamster S9 mix (3 mg/plate) in cells at dose of 500 ug. It counts as functional, Salmonella enterica subsp. enterica serovar Typhimurium. Put shortly: as §2
Data set [25] relates to Salmonella typhimurium. The data set can be described thus: compound was tested for mutagenicity against Salmonella tester strain TA 1535 with out hamster S9 mix (3 mg/plate) in cells at dose of 50 ug. It is filed as functional, Salmonella enterica subsp. enterica serovar Typhimurium. Put shortly:
as §2

Data set [26] concerns Salmonella typhimurium. Nature of the data set: compound was tested for mutagenicity against Salmonella tester strain TA 1535 with out hamster S9 mix (3 mg/plate) in cells at dose of 5 ug. It is filed as functional, Salmonella enterica subsp. enterica serovar Typhimurium. Put shortly: as §2
Data set [27] relates to Salmonella typhimurium. The data set can be described thus: compound was tested for mutagenicity against Salmonella tester strain TA 1535 with hamster S9 mix (3 mg/plate) in cells at dose of 50 ug. It is filed as functional, Salmonella enterica subsp. enterica serovar Typhimurium. Summed up: as §1

For `Cc1cccc(CN(C)N=O)c1`, the “Log 1/C” value in data set [1] is given as -3.039. In addition, the Activity in the data set on Salmonella typhimurium [2] is 16. The “No. of revertants per plate” value with Salmonella typhimurium [3] is given as 106; with Salmonella typhimurium [4], 14.

Take `CN(Cc1ccc(C(=O)O)cc1)N=O`: the Activity in the data set with Salmonella typhimurium [2] is on record as 13. The “No. of revertants per plate” value in the data set with Salmonella typhimurium [3] was 15; in the data set with Salmonella typhimurium [4], 21.

With `COc1cccc(CN(C)N=O)c1`, the Log in data set [1] is -1.886 (degrees C)-1. Also, the Activity in the data set on Salmonella typhimurium [2] amounted to 25. The “No. of revertants per plate” value came to 145 in the data set on Salmonella typhimurium [3] and 18 with Salmonella typhimurium [4].

In the case of `COc1ccc(CN(C)N=O)cc1`, the Activity in the data set with Salmonella typhimurium [2] is reported as 12. The “No. of revertants per plate” value with Salmonella typhimurium [3] came to 24; with Salmonella typhimurium [4], 15.

As for `CN(Cc1ccc(C#N)cc1)N=O`, in [1], the “Log 1/C” value was -2.78. In addition, the Activity with Salmonella typhimurium [2] turned out to be 15. Besides, the “No. of revertants per plate” value in the data set with Salmonella typhimurium [3] amounted to 180; in the data set with Salmonella typhimurium [4], 12.

Consider `CN(Cc1ccc(Cl)cc1)N=O`, for which the “Log 1/C” value in data set [1] is given as -1.933. For the same compound, the Activity with Salmonella typhimurium [2] worked out at 22; in the data set with Salmonella typhimurium [17], 22; in the data set with Salmonella typhimurium [18], 23; in the data set on Salmonella typhimurium [19], 19. In addition, the “No. of revertants per plate” value with Salmonella typhimurium [5] is given as 192; in the data set on Salmonella typhimurium [6], 136; in the data set on Salmonella typhimurium [7] it was 24; in the data set on Salmonella typhimurium [8], 18; with Salmonella typhimurium [9], 19; with Salmonella typhimurium [10] it was 221. Besides, the “No. of revertants per plate” value in the data set on Salmonella typhimurium [11] is given as 42; with Salmonella typhimurium [12], 166; in the data set with Salmonella typhimurium [13], 21; with Salmonella typhimurium [14], 17; with Salmonella typhimurium [15] it was 19; in the data set on Salmonella typhimurium [16], 18. In addition, the “No. of revertants per plate” value in the data set on Salmonella typhimurium [20] worked out at 17; in the data set on Salmonella typhimurium [21] it was 16; in the data set with Salmonella typhimurium [22] it was 19; in the data set on Salmonella typhimurium [23] it was 21; with Salmonella typhimurium [24], 24; with Salmonella typhimurium [25] it was 19. For the same compound, the “No. of revertants per plate” value in the data set on Salmonella typhimurium [26] stood at 14; in the data set on Salmonella typhimurium [27] it was 77.

As for `CN(Cc1cccc(Br)c1)N=O`, in [1], the “Log 1/C” value is on record as -1.552. The compound further showed an Activity with Salmonella typhimurium [2] of 11. The “No. of revertants per plate” value in the data set with Salmonella typhimurium [3] amounted to 223; in the data set on Salmonella typhimurium [4], 11.

Take `CN(Cc1cccc(C(F)(F)F)c1)N=O`: in data set [1], the “Log 1/C” value is reported as -1.961. Further, the Activity in the data set with Salmonella typhimurium [2] worked out at 21. Moreover, the “No. of revertants per plate” value with Salmonella typhimurium [3] was 127; with Salmonella typhimurium [4], 18.

Source of the values: ChEMBL document CHEMBL1123208, “Quantitative structure-activity relationship of the mutagenicity of substituted N-nitroso-N-benzylmethylamines: possible implications for carcinogenicity” (J Med Chem, 1986).
